Measured values as given in article PMC10757425 (Toxicology, 2023).
“Also recorded” adds a separate entry of the source.

Assays:
[1] = OH-PCB disposition in serum and tissues by GC-MS/MS; type: in vivo, Sprague-Dawley rats; details: for detection in serum, brain, liver, and lung / rank order of levels across serum and tissues: male rats, 28 days of 4-52 implant exposure
Method in brief: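 Male Sprague-Dawley rats received a subcutaneous polymeric implant (1.3 ± 0.1 mg/g body weight) on the back at PND 28, loaded at 0, 1, 5 or 10% (w/w) test compound, for 28 days. Tissues (n=8/group) were homogenized in 2-propanol and liquid-liquid extracted, with surrogate-recovery and internal-standard correction. LOD came from sham tissues (mean + t0.01 × SD).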

[2] = tested on: Sprague-Dawley rats; experiment: Open Field Test; type: in vivo; details: between the groups at any time epoch, two-way ANOVA
Method in brief: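 Implant-exposed rats (n=15/group) were tested blind during exposure days 24–28. The opaque rectangular arena (~5000 cm2, 50 cm walls) was divided into central and outer zones. Each rat started in the center and explored freely for 30 min on two consecutive days. Overhead video tracking recorded distance travelled in 5-min epochs. Analysis: two-way ANOVA.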

[3] = tested on: Sprague-Dawley rats; experiment: Hole Board Test; type: in vivo
Method in brief: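 Implant-exposed rats (n=15/group) were tested blind on exposure days 24–28. Each rat was released centrally for 5 min. Distance and head dips (ears passing through a hole) were video-tracked. Analysis: one-way ANOVA with Fisher's LSD; mean ± SD.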

[4] = General toxicity assessment; type: in vivo, Sprague-Dawley rats
Method in brief: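 Rats arrived at 21 days old and were acclimated 7 days. At PND 28, under isoflurane with 1 mg/kg s.c. meloxicam, they received s.c. implants with 0, 1, 5 or 10% w/w test compound (1.3 ± 0.1 mg/g bw), n=15/group. Surgical site and behaviour were checked daily for 5 days. At PND 56, blood was taken by cardiac puncture, rats were perfused with cold PBS and organs harvested.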

[5] = In vivo exposure dosimetry: 4-52 remaining in retrieved subcutaneous implants; design: species or system Sprague-Dawley rats; details: for In vivo exposure: 4-52 remaining in the implant / In vivo exposure: 4-52 remaining in the implant (%): subcutaneous implant, 28 days, male rats
Method in brief: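 Male rats carried s.c. implants (0, 1, 5 or 10% w/w; 1.3 ± 0.1 mg/g bw) from PND 28 for 28 days. Retrieved implants were dissolved in 10 mL DCM, diluted 3-fold and read by UV/Vis at 285 nm against a matrix-matched calibration curve. Internal dose was taken as total load minus remaining amount, assuming 100% bioavailability.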

[6] = tested on: Sprague-Dawley rats; experiment: Y-maze; type: in vivo
[7] = tested on: Sprague-Dawley rats; experiment: Histopathology; type: in vivo; details: for prevalence of minimal liver inflammation (% of evaluated slides): sham 37.5%
Method in brief: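 After 28 days of implant exposure, brain, accessory lobe of right lung and left lateral liver lobe were formalin-fixed and H&E stained (8 rats/group, 2 per cohort, random). A veterinary pathologist scored brain regions (prefrontal cortex, striatum, hippocampus, cerebellum) and lung and liver for inflammation (any immune cells), hemorrhage, edema, necrosis, apoptosis and morphology. Brain was also scored for gliosis; lung and liver for extramedullary hematopoiesis.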

[8] = In vitro release from polymeric implants; details: after 28 days
[9] = tested on: Sprague-Dawley rats; experiment: Elevated Plus Maze; type: in vivo
[10] = administered orally with corn oil; ref Rostami and Juhasz, 2011; cited from earlier work
[11] = tested on: rats; details: developmental exposure via the maternal diet, ref Boix et al., 2010; cited from earlier work
[12] = 45-day study, female rats; ref Aqil et al., 2014; cited from earlier work
[13] = rats, dip-coated implants; ref Aqil et al. (2014); cited from earlier work

Oc1cc(Cl)c(-c2cc(Cl)c(O)cc2Cl)cc1Cl [4,4’-52, 4,4’-dihydroxy-2,2’,5,5’-tetrachlorobiphenyl]
detection in the brain ([1]; after 4-52 implant exposure): only found in the medium and high-dose groups | detection in the lung ([1]; after 4-52 implant exposure): detected | presence in the serum and liver ([1]; after 4-52 implant exposure): present in the serum and liver from all exposure groups | detection in serum, brain, liver, and lung [1]: detected | rank order of levels across serum and tissues [1]: serum > lung > liver > brain

Oc1cc(Cl)c(-c2cc(Cl)ccc2Cl)cc1Cl [4-52, 2,2’,5,5’-tetrachlorobiphenyl-4-ol]
Open Field Test locomotor activity (travel distance) in 5 min epochs over 30 min [2]: no significant differences; also recorded: not altered | Hole Board Test total distance traveled ([3]; exposed vs sham groups, one-way ANOVA, p = 0.297): no significant differences | Hole Board Test number of head dipping ([3]; exposed vs sham groups, one-way ANOVA, p = 0.433): no significant differences; also recorded: did not affect | Hole Board Test total distance traveled ([3]; medium-exposed rats, post hoc Fisher’s LSD, p = 0.071): slightly reduced; also recorded: trend of a decrease | implantation site ([4]; end of 28-day study): no signs of adverse effects | adverse outcomes throughout the study ([4]; implants with 0, 1, 5 or 10% of 4-52, 28 days): No adverse outcomes | body weight gain ([4]; implants with 1, 5, 10% 4-52 vs sham, 28 days): No significant differences | other organ weights ([4]; subcutaneous 4-52 exposure, 28 days): no significant effects; also recorded: no other organ weights were affected | relative liver weight (% of body weight) ([4]; subcutaneous 4-52 exposure, 28 days, p < 0.001): decreased dose-dependently; also recorded: significant decrease | In vivo exposure: 4-52 remaining in the implant ([5]; High group, 10% load): 0.80 ± 0.40 mg | In vivo exposure: 4-52 remaining in the implant (%) ([5]; High group, 10% load): 6.9 ± 3.1% | In vivo exposure: 4-52 remaining in the implant ([5]; Low group, 1% load): 0.06 ± 0.02 mg | In vivo exposure: 4-52 remaining in the implant (%) ([5]; Low group, 1% load): 5.8 ± 2.3% | In vivo exposure: 4-52 remaining in the implant ([5]; Medium group, 5% load): 0.40 ± 0.20 mg | In vivo exposure: 4-52 remaining in the implant (%) ([5]; Medium group, 5% load): 6.3 ± 2.8% | 4-52 left in the implants after in vivo exposure ([5]; after 28 days of exposure, range over loads): 5.8-6.9% | Y-maze percentage of spontaneous alternation ([6]; all exposure groups, one-way ANOVA, p = 0.262): no significant changes; also recorded: did not affect | Y-maze total distance traveled ([6]; all exposure groups, one-way ANOVA, p = 0.300): no significant changes | Y-maze number of total entries ([6]; all exposure groups, one-way ANOVA, p = 0.342): no significant changes | Y-maze total distance traveled ([6]; medium-exposed group vs sham, post hoc Fisher’s LSD, p = 0.067): trend to decrease; also recorded: trend of a decrease | Y-maze total number of entries ([6]; medium-exposed group vs sham, post hoc Fisher’s LSD, p = 0.087): trend to decrease; also recorded: trend of a decrease | histopathological evaluation of brain and lung ([7]; exposed or sham rats, 28 days): no overt treatment-specific lesions | prevalence of minimal liver inflammation (% of evaluated slides) ([7]; high dose group): 75% | prevalence of minimal liver inflammation (% of evaluated slides) ([7]; low dose group): 12.5% | prevalence of minimal liver inflammation (% of evaluated slides) ([7]; medium dose group): 25% | levels in serum and tissues versus 4-52 dose ([1]; all compartments): increased with increasing 4-52 doses | detection in serum, brain, liver, and lung [1]: detected | rank order of levels across serum and tissues [1]: serum >> liver > lung > brain | In vitro release: 4-52 remaining in the implant (%) ([8]; High group, 10% load): 5.2 ± 1.1% | In vitro release: 4-52 remaining in the implant (%) ([8]; Low group, 1% load): 3.4 ± 0.9% | In vitro release: 4-52 remaining in the implant (%) ([8]; Medium group, 5% load): 2.9 ± 1.8% | Elevated Plus Maze time in the open arm ([9]; high group, did not reach statistical significance, p = 0.076): marginally increased | Elevated Plus Maze time in the enclosed arm ([9]; high-exposed group vs sham, post hoc Fisher’s LSD, p = 0.043): significantly decreased | Elevated Plus Maze distance traveled in the enclosed arm ([9]; medium exposed group, post hoc Fisher’s LSD, p = 0.097): trend of reduction; also recorded: decreased

Clc1ccc(Cl)c(-c2cc(Cl)ccc2Cl)c1 [PCB 52, 2,2’,5,5’-Tetrachlorobiphenyl]
oral bioavailability rate [10]: 52.9% | Y-maze performance [11]: did not affect | motor coordination [11]: impaired

Clc1ccc(-c2cc(Cl)c(Cl)c(Cl)c2)cc1Cl [PCB 126]
released from polymeric implants in vivo [12]: 49% | liver weights compared to sham controls [13]: significantly increased

Clc1cc(Cl)c(-c2cc(Cl)c(Cl)cc2Cl)cc1Cl [PCB 153]
released from polymeric implants in vivo [12]: 73%
